Consider one compound from PubChem BioAssay AID588423 (The Scripps Research Institute Molecular Screening Center, 2011).

Calls of active or inactive are those of the source.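 How the source made its calls: active means IC50 at or below 1 µM; inactive means the rest.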

The assay addresses Protein-arginine deiminase type-4 (Homo sapiens) (UniProt Q9UM07). Briefly: recombinant human PAD4 inhibitors – biochemical, BAEE substrate, citrulline absorbance, 0-15 µM range, late-stage follow-up (AID 588423). The following applies: recombinant PAD4, BAEE citrulline colorimetric absorbance. Summed up:
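Test system – recombinant PAD4 · Quantity – 0.2 µM PAD4 enzyme · Buffer or medium – pH 7.6 Tris buffer with calcium and DTT · Also added – BAEE substrate at 10 mM · Incubation – 15 min pre-incubation plus 15 min reaction, 37 °C · Technique – citrulline color, absorbance 540 nm · Measure – IC50 from dose-response fit, citrulline via standard curve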

Protein-arginine deiminase type-4 (Homo sapiens), sequence (Q9UM07 whole entry, looked up): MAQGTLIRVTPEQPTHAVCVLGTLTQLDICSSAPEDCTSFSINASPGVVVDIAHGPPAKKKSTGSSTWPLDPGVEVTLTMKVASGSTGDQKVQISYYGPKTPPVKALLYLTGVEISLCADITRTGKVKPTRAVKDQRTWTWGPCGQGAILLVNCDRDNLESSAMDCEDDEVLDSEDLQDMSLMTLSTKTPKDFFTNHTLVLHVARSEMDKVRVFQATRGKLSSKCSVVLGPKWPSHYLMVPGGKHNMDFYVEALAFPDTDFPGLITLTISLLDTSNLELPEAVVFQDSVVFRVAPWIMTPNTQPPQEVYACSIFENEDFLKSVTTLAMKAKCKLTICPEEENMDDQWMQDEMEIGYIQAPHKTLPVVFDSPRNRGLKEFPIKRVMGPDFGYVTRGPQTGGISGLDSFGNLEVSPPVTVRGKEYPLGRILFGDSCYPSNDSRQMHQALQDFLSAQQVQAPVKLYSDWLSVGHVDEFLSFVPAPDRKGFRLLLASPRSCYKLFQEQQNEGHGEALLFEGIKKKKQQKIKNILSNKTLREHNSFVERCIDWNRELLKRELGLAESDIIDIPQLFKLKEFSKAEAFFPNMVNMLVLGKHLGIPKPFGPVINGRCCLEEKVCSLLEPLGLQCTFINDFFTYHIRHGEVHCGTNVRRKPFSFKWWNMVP

Turning to `O=C1C(O)=C(O)C(=O)c2ncccc21`, the IC50 entry was “inactive”.
